ChEMBL document CHEMBL5233289, “Synthesis of Quinoline and Dihydroquinoline Embelin Derivatives as Cardioprotective Agents” (J Nat Prod, 2023)
Activity calls are given as the source filed them. The calls are words filed in the database; no cut-off is given here.

Assays:
[1] = tested on: H9c2; assay: Antioxidant activity against rat H9c2 cells assessed as reduction in doxorubicin-induced oxidative stress by measuring reduction in intracellular ROS level at 1 mM incubated for 24 hrs by DCFH-DA staining based fluorometric analysis
[2] = target: Mitogen-activated protein kinase 1 and 3 (ERK2 and ERK1) (Rattus norvegicus) (UniProt P63086+P21708); assay: Inhibition of doxorubicin-induced ERK1/2 activation in rat H9c2 cells assessed as reduction in ERK1/2 phosphorylation at 20 uM in presence of doxorubicin by immunoblot analysis; type: cell-based
Outline: (§1)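 H9c2 cell lysates after DOX (1 μM) alone or with derivative (20 μM) were run on SDS-PAGE and transferred to PVDF. Blots were probed for pAkt, Akt, pERK1/2, ERK1/2, Bax and Bcl-2, with β-actin as loading control. Detection used HRP secondary (2 h) and ECL, with densitometric quantification. Mean ± SD, n = 3.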

[3] = tested on: H9c2; assay: Cardioprotective activity against doxorubicin-treated rat H9c2 cells assessed as increase in Bcl2 protein expression at 20 uM in presence of doxorubicin by immunoblot analysis; type: functional, cell-based
Outline: as §1

[4] = tested on: H9c2; assay: Activation of Akt in rat H9c2 cells assessed as increase in Akt phosphorylation at 20 uM in presence of doxorubicin by immunoblot analysis; type: cell-based; settings: filed as activator
Outline: as §1

[5] = tested on: H9c2; assay: Antioxidant activity against rat H9c2 cells assessed as reduction in doxorubicin-induced oxidative stress by measuring reduction in intracellular ROS level at 20 uM incubated for 24 hrs by DCFH-DA staining based fluorometric analysis
[6] = tested on: MCF7; assay: Antagonizing activity against doxorubicin-induced antitumor activity in human MCF7 cells assessed as cell viability at 20 uM incubated for 24 hrs in presence of doxorubicin by MTT assay; type: toxicity, cell-based; settings: mcf7, 24 h
Outline: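 MCF-7 human breast cancer cells in DMEM with 10% FBS, 37 °C, 5% CO2. They were co-treated with compound (20 μM) plus DOX (1 μM) for 24 h. Viability was read by MTT: 1 h at 37 °C, formazan in DMSO, A540. Mean ± SD, n = 3.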

[7] = tested on: H9c2; assay: Cardioprotective activity against doxorubicin-treated rat H9c2 cells assessed as decrease in Bax protein expression at 20 uM in presence of doxorubicin by immunoblot analysis; type: functional, cell-based
Outline: as §1

[8] = tested on: H9c2; assay: Induction of oxidative stress in rat H9c2 cells assessed as increase in intracellular ROS level at 20 uM incubated for 24 hrs by DCFH-DA staining based fluorometric analysis; type: toxicity, cell-based; settings: h9c2, 24 h
Outline: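 Intracellular ROS in H9c2 cells. Cells were treated with compound (20 μM) alone or with DOX (1 μM) over 24 h, with NAC (1 mM) as ROS inhibitor. They were then loaded with 10 μM DCFH-DA for 30 min at 37 °C in the dark. Fluorescence was read at 485/550 nm. Mean ± SD, n = 3.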

[9] = Cytotoxicity against rat H9c2 cells assessed as cell viability at 20 uM incubated for 24 hrs by MTT assay (reference value: 100%); type: toxicity, cell-based; settings: read-out: Activity
Outline: (§2)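 J774A.1 murine macrophages or H9c2 rat cardiomyocytes, grown in DMEM with 10% FBS and 1% pen/strep, were seeded for 24 h and then incubated with compound alone for 24 h. MTT reagent was added for 1 h at 37 °C, formazan dissolved in DMSO, absorbance at 540 nm. Results relative to untreated cells, mean ± SD, n = 3.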

[10] = tested on: H9c2; assay: Cardioprotective activity against rat H9c2 cells assessed as reduction in doxorubicin-induced cardiotoxicity by measuring cell viability at 20 uM incubated for 24 hrs in presence of doxorubicin by MTT assay; type: functional
Outline: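 H9c2 rat cardiomyocytes in DMEM with 10% FBS, seeded for 24 h, then co-treated with compound (20 μM) and DOX (1 μM) for 24 h. MTT added for 1 h at 37 °C, formazan dissolved in DMSO, absorbance read at 540 nm. DOX alone served as positive control. Mean ± SD, n = 3.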

[11] = Cytotoxicity against mouse J774.A1 cells assessed as cell viability at 20 uM incubated for 24 hrs by MTT assay (reference value: 100%); type: toxicity, cell-based; settings: read-out: Activity
Outline: as §2

[12] = Cytotoxicity against mouse J774.A1 cells assessed as cell viability at 10 uM incubated for 24 hrs by MTT assay (reference value: 100%); type: toxicity, cell-based; settings: read-out: Activity
Outline: as §2

[13] = Cytotoxicity against rat H9c2 cells assessed as cell viability at 10 uM incubated for 24 hrs by MTT assay (reference value: 100%); type: toxicity, cell-based; settings: read-out: Activity
Outline: as §2

Mitogen-activated protein kinase 1 and 3 (ERK2 and ERK1) (Rattus norvegicus), sequence (P21708 whole entry, looked up): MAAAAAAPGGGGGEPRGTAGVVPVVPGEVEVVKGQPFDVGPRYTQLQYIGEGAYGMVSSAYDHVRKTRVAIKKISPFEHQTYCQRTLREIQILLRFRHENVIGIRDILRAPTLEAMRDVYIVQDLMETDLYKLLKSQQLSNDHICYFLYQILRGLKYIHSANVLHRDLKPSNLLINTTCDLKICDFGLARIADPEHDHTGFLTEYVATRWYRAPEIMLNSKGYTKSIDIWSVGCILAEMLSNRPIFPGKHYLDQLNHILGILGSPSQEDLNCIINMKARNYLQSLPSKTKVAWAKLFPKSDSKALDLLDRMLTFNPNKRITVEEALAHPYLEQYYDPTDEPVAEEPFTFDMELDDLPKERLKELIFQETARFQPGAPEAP
Mitogen-activated protein kinase 1 and 3 (ERK2 and ERK1) (Rattus norvegicus), sequence (P63086 whole entry, looked up): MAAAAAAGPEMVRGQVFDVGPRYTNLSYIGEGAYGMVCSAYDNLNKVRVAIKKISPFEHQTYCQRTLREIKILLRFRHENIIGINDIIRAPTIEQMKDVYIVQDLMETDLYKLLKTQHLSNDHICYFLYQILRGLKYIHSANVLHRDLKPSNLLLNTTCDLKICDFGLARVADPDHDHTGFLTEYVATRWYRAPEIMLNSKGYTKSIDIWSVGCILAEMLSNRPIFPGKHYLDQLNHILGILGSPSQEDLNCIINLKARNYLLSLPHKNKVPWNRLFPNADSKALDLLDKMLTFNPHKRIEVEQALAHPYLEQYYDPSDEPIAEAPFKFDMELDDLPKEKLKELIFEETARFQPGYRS

inhibition [2] | SMILES | Activity [1] | Activity [3] | Activity [4] | Activity [5] | Activity [6] | Activity [7] | Activity [8] | viability at 24 h, 20 µM [9] | Activity [10] | viability at 24 h, 20 µM [11] | viability at 24 h, 10 µM [12] | viability at 24 h, 10 µM [13]
– | CC(=O)N[C@@H](CS)C(=O)O | Active | – | – | – | – | – | – | – | – | – | – | –
Active | CCCCCCCCCCCC1=C(O)C(=O)c2c(nc3ccccc3c2-c2ccc([N+](=O)[O-])cc2)C1=O | – | Active | Active | Active | Non-Toxic | Active | Non-Toxic | – | – | – | – | –
Active | CCCCCCCCCCCC1=C(O)C(=O)c2c(nc3ccc(OC)cc3c2-c2ccc([N+](=O)[O-])cc2)C1=O | – | Active | Active | Active | Non-Toxic | Active | Non-Toxic | 94.4% | 84.3% | 76.3% | 81.9% | 99.2%
Active | CCCCCCCCCCCC1=C(O)C(=O)C2=C(Nc3ccccc3C2c2ccc(C)c(C)c2)C1=O (stereo not given) | – | Active | Active | Active | Non-Toxic | Active | Non-Toxic | – | – | – | – | –
Active | CCCCCCCCCCCC1=C(O)C(=O)c2c(nc3ccccc3c2-c2ccc(Br)cc2)C1=O | – | Active | Active | Active | Non-Toxic | Active | Non-Toxic | – | 83.4% | – | – | –
– | CCCCCCCCCCCC1=C(O)C(=O)c2c(nc3ccccc3c2-c2ccc(F)cc2)C1=O | – | – | – | – | Toxic | – | – | – | 81.4% | – | – | –
Active | CCCCCCCCCCCC1=C(O)C(=O)c2c(nc3ccc(Br)cc3c2-c2ccc([N+](=O)[O-])cc2)C1=O | – | Active | Active | Active | Non-Toxic | Active | Non-Toxic | – | 91.2% | – | – | –
